Results reported in ChEMBL document CHEMBL1125135, “Synthesis and central nervous system actions of thyrotropin-releasing hormone analogues containing a dihydroorotic acid moiety” (J Med Chem, 1990).
Activity calls are given as the source filed them. No cut-off for these calls is given here.

Assays:
Mus musculus [1] = assay: (§1) Effect on pentobarbitol anesthesia (antagonist activity) in mice by intravenous (iv) administration relative to TRH; format: functional
How it was run: (§2)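 Mouse CNS assay run by the method of an earlier report. Potency ratio to TRH derived from dose-response data by parallel line assay.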

Mus musculus [2] = assay: Effect on reserpine-induced hypothermia (antagonist activity) in mice by intraperitoneal (ip) administration relative to TRH; Nonactive; format: functional; how it was run: as §2
Mus musculus [3] = assay: Toxicity and mortality indicates the number of dead animals / number of animals used at dose of 500 mg/kg by administering intravenously (iv) in 3 mice.; format: organism-based; parameters: dose 500 mg/kg, route intravenous; details: in vivo
How it was run: (§3)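 Acute toxicity in male Std/ddY mice (26-28 g), three to 10 per group. Compound dissolved in physiological saline and given as a single iv dose of 500 mg/kg. Animals observed for 1 week at 23-24 °C. Mortality recorded as dead/used.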

Mus musculus [4] = assay: Evaluated for the effect on spontaneous locomotor activity in mice by intraperitoneal (ip) administration relative to TRH
Mus musculus [5] = assay: (§4) Effect on reserpine-induced hypothermia (antagonist activity) in mice by intraperitoneal (ip) administration relative to TRH; format: functional; how it was run: as §2
Mus musculus [6] = assay: Evaluated for the effect on spontaneous locomotor activity in mice by intraperitoneal (ip) administration relative to TRH; remark: listed apart in the source
Mus musculus [7] = assay: as §1; format: functional, organism-based
How it was run: (§5)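 Mouse CNS tests followed methods from the authors' earlier paper. The potency ratio versus TRH comes from dose-response data for the test compound and TRH using the parallel line assay method.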

Mus musculus [8] = assay: as §4; format: functional, organism-based; how it was run: as §5
Mus musculus [9] = assay: Toxicity and mortality indicates the number of dead animals / number of animals used at the compound dose of 500 mg/kg by administering intravenously (iv) in mice.; format: organism-based; parameters: dose 500 mg/kg, route intravenous; details: in vivo; how it was run: as §3
Mus musculus [10] = assay: Effect on pentobarbitol anesthesia (antagonist activity) in mice by intravenous (iv) administration relative to TRHC; Not active; format: functional, organism-based; how it was run: as §5
Mus musculus [11] = assay: Evaluated for the effect on spontaneous locomotor activity in mice by intraperitoneal (ip) administration relative to TRHV; Not active
Mus musculus [12] = assay: Toxicity and mortality indicates the number of dead animals / number of animals used at the compound dose of 500 mg/kg by administering intravenously (iv) in 3 mice; format: functional; how it was run: as §3
Rattus norvegicus [13] = assay: The thyrotropin (TSH) releasing activity was measured as serum TSH at 0.5 ug/rat dose (i.v.); format: functional, organism-based
How it was run: (§6)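 TSH release test in rats run as in the authors' earlier paper. Peptide given iv as μg/rat doses, 4–7 rats per group with a control group. Serum TSH reported in μg/100 mL as mean ± SE. Potency ratio versus TRH from parallel-line analysis of dose-response curves. Groups compared with control by two-tailed Student's t test.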

Rattus norvegicus [14] = assay: The thyrotropin (TSH) releasing activity was measured as serum TSH at 0.03125 ug/rat dose (i.v.); format: functional, organism-based; how it was run: as §6
[15] = Evaluated for the potency ratio from the dose-response curve of TRH and compound by the parallel line assay method.; format: functional; how it was run: as §6
Rattus norvegicus [16] = assay: The thyrotropin (TSH) releasing activity was measured as serum TSH at 0.125 ug/rat dose (i.v.); format: functional, organism-based; how it was run: as §6

| SMILES | Activity (Mus musculus [1]) | Mortality (Mus musculus [3]) | Activity (Mus musculus [6]) | Activity (Mus musculus [7]) | Activity (Mus musculus [8]) | other results |
| --- | --- | --- | --- | --- | --- | --- |
| CNC(=O)[C@H]1CCCN1C(=O)[C@@H](Cc1c[nH]cn1)NC(=O)[C@@H]1CC(=O)N(C)C(=O)N1 | 0.6 | 0 | – | – | – | Activity (Mus musculus [2]): 0.9; Activity (Mus musculus [4]): 0.4 |
| CC(C)N1C(=O)C[C@@H](C(=O)N[C@@H](Cc2c[nH]cn2)C(=O)N2CCC[C@H]2C(N)=O)NC1=O [listing 1 of 2 here] | 1.9 | – | – | – | – | Activity (Mus musculus [5]): 11.5; Activity (Mus musculus [4]): 5 |
| NC(=O)[C@@H]1CCCN1C(=O)[C@H](Cc1c[nH]cn1)NC(=O)C1CC(=O)N(CCOCc2ccccc2)C(=O)N1 (mixture of isomers) | 0.4 | 0 | inactive | – | – | Activity (Mus musculus [5]): 1.1 |
| NC(=O)[C@@H]1CCCN1C(=O)[C@H](Cc1c[nH]cn1)NC(=O)C1=NC(=O)NC(=O)C1 | 1.3 | 0 | – | – | – | Activity (Mus musculus [5]): 5.5; Activity (Mus musculus [4]): 3.1 |
| NC(=O)[C@@H]1CCCN1C(=O)[C@H](Cc1c[nH]cn1)NC(=O)[C@@H]1CC(=O)N(CCF)C(=O)N1 [listing 1 of 2 here] | – | 1 | – | – | – | – |
| CN1C(=O)C[C@@H](C(=O)N[C@@H](Cc2c[nH]cn2)C(=O)N2CCC[C@H]2C(N)=O)N(C)C1=O [listing 1 of 2 here] | 1.2 | – | – | – | – | Activity (Mus musculus [5]): 0.5; Activity (Mus musculus [4]): 0.4 |
| CCCCN1C(=O)CC(C(=O)N[C@@H](Cc2c[nH]cn2)C(=O)N2CCC[C@H]2C(N)=O)N(C)C1=O (stereo partly drawn) | – | 0 | inactive | inactive | inactive | – |
| CN1C(=O)C[C@@H](C(=O)N[C@H](Cc2c[nH]cn2)C(=O)N2CCC[C@@H]2C(=O)O)NC1=O | – | 0 | inactive | inactive | inactive | – |
| NC(=O)[C@@H]1CCCN1C(=O)[C@H](Cc1c[nH]cn1)NC(=O)[C@@H]1CC(=O)N(CC(=O)O)C(=O)N1 | 0.1 | 0 | inactive | – | – | Activity (Mus musculus [5]): 0.1 |
| C=CCN1C(=O)C[C@@H](C(=O)N[C@@H](Cc2c[nH]cn2)C(=O)N2CCC[C@H]2C(N)=O)NC1=O [listing 1 of 2 here] | 4.4 | – | – | – | – | Activity (Mus musculus [5]): 4.7; Activity (Mus musculus [4]): 5.7 |
| CCCCCN1C(=O)C[C@@H](C(=O)N[C@H](Cc2c[nH]cn2)C(=O)N2CCC[C@@H]2C(N)=O)NC1=O | – | – | inactive | – | inactive | – |
| CCCN1C(=O)C[C@@H](C(=O)N[C@@H](Cc2c[nH]cn2)C(=O)N2CCC[C@H]2C(N)=O)NC1=O [listing 1 of 2 here] | – | – | – | – | – | Activity (Mus musculus [4]): 0.7 |
| CN1C(=O)C[C@@H](C(=O)N[C@@H](Cc2c[nH]cn2)C(=O)N2CCC[C@H]2C(N)=O)N(C)C1=O [listing 2 of 2 here] | – | 0 | – | – | – | – |
| CCCCCN1C(=O)C[C@@H](C(=O)N[C@@H](Cc2c[nH]cn2)C(=O)N2CCC[C@H]2C(N)=O)NC1=O [listing 1 of 2 here] | – | 2 | – | – | – | – |
| CN1C(=O)C[C@@H](C(=O)N[C@H](Cc2c[nH]cn2)C(=O)O)NC1=O | – | 0 | inactive | inactive | inactive | – |
| CCC[C@H](NC(=O)[C@@H]1CC(=O)N(C)C(=O)N1)C(=O)N1CCC[C@@H]1C(N)=O | – | 0 | inactive | inactive | inactive | – |
| NC(=O)[C@@H]1CCCN1C(=O)[C@H](Cc1c[nH]cn1)NC(=O)[C@@H]1CC(=O)N(Cc2ccccc2)C(=O)N1 [listing 1 of 2 here] | 1.4 | – | – | – | – | Activity (Mus musculus [5]): 6.8; Activity (Mus musculus [4]): 2.3 |
| NC(=O)[C@@H]1CCCN1C(=O)[C@H](Cc1c[nH]cn1)NC(=O)[C@@H]1CC(=O)N(Cc2ccccc2)C(=O)N1 [listing 2 of 2 here] | – | 3 | – | – | – | – |
| CCCN1C(=O)C[C@@H](C(=O)N[C@@H](Cc2c[nH]cn2)C(=O)N2CCC[C@H]2C(N)=O)NC1=O [listing 2 of 2 here] | – | 0 | – | – | – | – |
| CN1C(=O)NC(=O)C[C@H]1C(=O)N[C@H](Cc1c[nH]cn1)C(=O)N1CCC[C@@H]1C(N)=O | – | – | inactive | inactive | inactive | – |
| CN(C)C(=O)[C@H]1CCCN1C(=O)[C@@H](Cc1c[nH]cn1)NC(=O)[C@@H]1CC(=O)N(C)C(=O)N1 | – | 0 | inactive | inactive | inactive | – |

| SMILES | Activity (Mus musculus [1]) | Mortality (Mus musculus [3]) | Activity (Mus musculus [6]) | Activity (Mus musculus [7]) | Activity (Mus musculus [8]) | other results |
| --- | --- | --- | --- | --- | --- | --- |
| C=CCN1C(=O)C[C@@H](C(=O)N[C@@H](Cc2c[nH]cn2)C(=O)N2CCC[C@H]2C(N)=O)NC1=O [listing 2 of 2 here] | – | 1 | – | – | – | – |
| CN1C(=O)C[C@@H](C(=O)N[C@H](Cc2c[nH]cn2)C(=O)N2CCC[C@H]2C(N)=O)NC1=O | – | 0 | inactive | inactive | inactive | – |
| CC(=O)O.CCCCCCCCCCCCCCCCCCN1C(=O)C[C@@H](C(=O)N[C@@H](Cc2c[nH]cn2)C(=O)N2CCC[C@H]2C(N)=O)NC1=O | – | – | – | – | – | Mortality (Mus musculus [9]): 1 |
| CCCCN1C(=O)C[C@@H](C(=O)N[C@@H](Cc2c[nH]cn2)C(=O)N2CCC[C@H]2C(N)=O)NC1=O [listing 1 of 2 here] | – | 1 | – | – | – | – |
| CN1C(=O)NC(=O)C[C@H]1C(=O)N[C@@H](Cc1c[nH]cn1)C(=O)N1CCC[C@H]1C(N)=O | – | 0 | – | – | – | – |
| CN1C(=O)C[C@@H](C(=O)N[C@H](Cc2c[nH]cn2)C(=O)N2CCC[C@@H]2C(=O)OCc2ccccc2)NC1=O.Cl | – | 3 | – | – | inactive | Activity (Mus musculus [10]): inactive; Activity (Mus musculus [11]): inactive |
| CN1C(=O)C[C@@H](C(=O)N[C@@H](Cc2c[nH]cn2)C(=O)N2CCC[C@H]2C(N)=O)NC1=O | 28.1 | – | – | – | – | Activity (Mus musculus [5]): 89.4; Mortality (Mus musculus [12]): 0; Activity (Mus musculus [4]): 60.6 |
| Cn1c(=O)cc(C(=O)N[C@@H](Cc2c[nH]cn2)C(=O)N2CCC[C@@H]2C(N)=O)[nH]c1=O | 0.4 | 0 | inactive | – | inactive | – |
| COC(=O)[C@@H](Cc1c[nH]cn1)NC(=O)[C@@H]1CC(=O)N(C)C(=O)N1 | – | 0 | inactive | inactive | inactive | – |
| NC(=O)[C@@H]1CCCN1C(=O)[C@H](Cc1c[nH]cn1)NC(=O)C1CC(=O)N(CCO)C(=O)N1 (mixture of isomers) | – | 0 | inactive | inactive | inactive | – |
| NC(=O)[C@@H]1CCCN1C(=O)[C@H](Cc1c[nH]cn1)NC(=O)[C@@H]1CCC(=O)N1 | – | – | – | – | – | Serum TSH (Rattus norvegicus [13]): 351 µg 100ml-1; Serum TSH (Rattus norvegicus [14]): 59.1 µg 100ml-1; Ratio [15]: 1; Serum TSH (Rattus norvegicus [16]): 115 µg 100ml-1 |
| CCCCCN1C(=O)C[C@@H](C(=O)N[C@@H](Cc2c[nH]cn2)C(=O)N2CCC[C@H]2C(N)=O)NC1=O [listing 2 of 2 here] | 0.4 | – | – | – | – | – |
| CCCCN1C(=O)C[C@@H](C(=O)N[C@@H](Cc2c[nH]cn2)C(=O)N2CCC[C@H]2C(N)=O)NC1=O [listing 2 of 2 here] | 0.8 | – | – | – | – | Activity (Mus musculus [5]): 1.8; Activity (Mus musculus [4]): 1.2 |
| NCCN1C(=O)CC(C(=O)N[C@@H](Cc2c[nH]cn2)C(=O)N2CCC[C@H]2C(N)=O)NC1=O (mixture of isomers) | – | 0 | inactive | inactive | inactive | – |
| CCCCCCCCCCCCCCCCCCN1C(=O)C[C@@H](C(=O)N[C@H](Cc2c[nH]cn2)C(=O)N2CCC[C@@H]2C(N)=O)NC1=O | – | – | inactive | inactive | inactive | – |
| CN1C(=O)C[C@@H](C(=O)N[C@@H](Cc2c[nH]cn2)C(=O)N2CCC[C@@H]2C(N)=O)NC1=O | – | 0 | inactive | inactive | inactive | – |
| CC(C)N1C(=O)C[C@@H](C(=O)N[C@@H](Cc2c[nH]cn2)C(=O)N2CCC[C@H]2C(N)=O)NC1=O [listing 2 of 2 here] | – | 0 | – | – | – | – |
| NC(=O)[C@@H]1CCCN1C(=O)[C@H](Cc1c[nH]cn1)NC(=O)[C@@H]1CC(=O)N(CCF)C(=O)N1 [listing 2 of 2 here] | 1.2 | – | – | – | – | Activity (Mus musculus [5]): 4.1; Activity (Mus musculus [4]): 0.9 |
| CN1C(=O)N(Cc2ccccc2)C(=O)CC1C(=O)N[C@@H](Cc1c[nH]cn1)C(=O)N1CCC[C@H]1C(N)=O (mixture of isomers) | – | 0 | inactive | inactive | inactive | – |
| CN1C(=O)C[C@@H](C(=O)N[C@H](Cc2c[nH]cn2)C(=O)OCc2ccccc2)NC1=O | – | 0 | inactive | inactive | inactive | – |
